Measurements as given in ChEMBL document CHEMBL1926642, “Relevance of the C-5 position to schweinfurthin induced cytotoxicity” (2011).

Assays:
Assay type in all cases: functional
[1] = tested on: HL-60(TB); experiment: Growth inhibition of human HL-60(TB) cells after 48 hrs by sulforhodamine B assay; conditions: HL-60, 48 h
In short: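 Run in the NCI 60 cell-line screen as the full 5-dose assay that follows initial single-dose testing; GI50 is read from the dose series.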

[2] = tested on: MOLT-4; experiment: Growth inhibition of human MOLT4 cells after 48 hrs by sulforhodamine B assay; conditions: MOLT-4, 48 h
[3] = tested on: EKVX; experiment: Growth inhibition of human EKVX cells after 48 hrs by sulforhodamine B assay
[4] = tested on: HOP-62; experiment: Growth inhibition of human HOP62 cells after 48 hrs by sulforhodamine B assay; conditions: HOP-62, 48 h
[5] = tested on: HOP-92; experiment: Growth inhibition of human HOP92 cells after 48 hrs by sulforhodamine B assay; conditions: HOP-92, 48 h
[6] = tested on: NCI-H226; experiment: Growth inhibition of human NCI-H226 cells after 48 hrs by sulforhodamine B assay; conditions: NCI-H226, 48 h
[7] = tested on: NCI-H522; experiment: Growth inhibition of human NCI-H522 cells after 48 hrs by sulforhodamine B assay; conditions: NCI-H522, 48 h
[8] = tested on: COLO 205; experiment: Growth inhibition of human COLO205 cells after 48 hrs by sulforhodamine B assay; conditions: COLO 205, 48 h
[9] = tested on: HCC 2998; experiment: Growth inhibition of human HCC2998 cells after 48 hrs by sulforhodamine B assay; conditions: HCC 2998, 48 h
[10] = tested on: SF-268; experiment: Growth inhibition of human SF268 cells after 48 hrs by sulforhodamine B assay; conditions: SF-268, 48 h
[11] = tested on: SNB-19; experiment: Growth inhibition of human SNB19 cells after 48 hrs by sulforhodamine B assay; conditions: SNB-19, 48 h
[12] = tested on: U-251; experiment: Growth inhibition of human U251 cells after 48 hrs by sulforhodamine B assay; conditions: U-251, 48 h
[13] = tested on: LOX IMVI; experiment: Growth inhibition of human LOXIMVI cells after 48 hrs by sulforhodamine B assay
[14] = tested on: SK-MEL-28; experiment: Growth inhibition of human SK-MEL-28 cells after 48 hrs by sulforhodamine B assay; conditions: SK-MEL-28, 48 h
[15] = tested on: SK-MEL-5; experiment: Growth inhibition of human SK-MEL-5 cells after 48 hrs by sulforhodamine B assay; conditions: SK-MEL-5, 48 h
[16] = tested on: IGROV-1; experiment: Growth inhibition of human IGROV1 cells after 48 hrs by sulforhodamine B assay; conditions: IGROV-1, 48 h
[17] = tested on: OVCAR-3; experiment: Growth inhibition of human OVCAR3 cells after 48 hrs by sulforhodamine B assay; conditions: OVCAR-3, 48 h
[18] = tested on: NCI/ADR-RES; experiment: Growth inhibition of human NCI/ADR-RES cells after 48 hrs by sulforhodamine B assay
[19] = tested on: 786-0; experiment: Growth inhibition of human 786-0 cells after 48 hrs by sulforhodamine B assay; conditions: 786-0, 48 h
[20] = tested on: CAKI-1; experiment: Growth inhibition of human Caki1 cells after 48 hrs by sulforhodamine B assay; conditions: CAKI-1, 48 h
[21] = tested on: RXF 393; experiment: Growth inhibition of human RXF393 cells after 48 hrs by sulforhodamine B assay; conditions: RXF 393, 48 h
[22] = tested on: TK-10; experiment: Growth inhibition of human TK10 cells after 48 hrs by sulforhodamine B assay; conditions: TK-10, 48 h
[23] = tested on: MCF7; experiment: Growth inhibition of human MCF7 cells after 48 hrs by sulforhodamine B assay; conditions: MCF7, 48 h
[24] = tested on: MDA-MB-231; experiment: Growth inhibition of human MDA-MB-231/ATCC cells after 48 hrs by sulforhodamine B assay; conditions: MDA-MB-231, 48 h
[25] = Growth inhibition of human Hs 578T cells after 48 hrs by sulforhodamine B assay
[26] = tested on: BT-549; experiment: Growth inhibition of human BT549 cells after 48 hrs by sulforhodamine B assay; conditions: BT-549, 48 h
[27] = read-out: pLC50 (the source's name) (converted)

For `COc1cc(/C=C/c2ccc3c(c2)C[C@@H]2C(C)(C)[C@H](O)CC[C@@]2(C)O3)cc(O)c1C/C=C(\C)CCC=C(C)C`, the GI50 [1] was 13.8 µM, the CC50 [1, 27] was > 100 µM and the TGI ([1]; read-out: pTGI (converted)) was 57.5 µM. For the same molecule, the GI50 [2] was 5.01 µM, the LC50 [2] was > 100 µM and the TGI ([2]; read-out: pTGI (converted)) was 38.9 µM. For the same molecule, the GI50 [3] was 14.5 µM, the LC50 (50% lethal concentration) [3] was > 100 µM and the TGI ([3]; read-out: pTGI (converted)) was 57.5 µM. The GI50 [4] was 6.17 µM, the LC50 [4] was 52.5 µM and the TGI ([4]; read-out: pTGI (converted)) was 20 µM. For the same molecule, the GI50 [5] was 17.8 µM, the LC50 [5] was > 100 µM and the TGI ([5]; read-out: pTGI (converted)) was 49 µM. The GI50 [6] was 22.9 µM, the LC50 [6] was > 100 µM and the TGI ([6]; read-out: pTGI (converted)) was 56.2 µM. It also gave a GI50 [7] of 17.8 µM, an LC50 [7] of 66.1 µM and a TGI ([7]; read-out: pTGI (converted)) of 33.9 µM. For the same molecule, the GI50 [8] was 3.63 µM, the LC50 [8] was 49 µM and the TGI ([8]; read-out: pTGI (converted)) was 11 µM. For the same molecule, the GI50 [9] was 15.8 µM, the LC50 [9] was 85.1 µM and the TGI ([9]; read-out: pTGI (converted)) was 37.2 µM. The GI50 [10] was 14.8 µM, the LC50 [10] was 81.3 µM and the TGI ([10]; read-out: pTGI (converted)) was 34.7 µM. It also gave a GI50 [11] of 15.5 µM, an LC50 [11] of 91.2 µM and a TGI ([11]; read-out: pTGI (converted)) of 37.2 µM. It also gave a GI50 [12] of 5.62 µM, an LC50 [12] of 63.1 µM and a TGI ([12]; read-out: pTGI (converted)) of 22.4 µM. The GI50 [13] was 3.31 µM, the LC50 [13] was 37.2 µM and the TGI ([13]; read-out: pTGI (converted)) was 11.5 µM. It also gave a GI50 [14] of 16.2 µM, a CC50 [14, 27] of 69.2 µM and a TGI ([14]; read-out: pTGI (converted)) of 33.1 µM. The GI50 [15] was 8.71 µM, the LC50 [15] was 49 µM and the TGI ([15]; read-out: pTGI (converted)) was 21.4 µM. It also gave a GI50 [16] of 14.5 µM, an LC50 [16] of 70.8 µM and a TGI ([16]; read-out: pTGI (converted)) of 31.6 µM. The GI50 [17] was 17.4 µM, the LC50 [17] was 66.1 µM and the TGI ([17]; read-out: pTGI (converted)) was 33.9 µM. For the same molecule, the GI50 [18] was 21.4 µM, the LC50 [18] was > 100 µM and the TGI ([18]; read-out: pTGI (converted)) was 51.3 µM. The GI50 [19] was 2.95 µM, the CC50 [19, 27] was 42.7 µM and the TGI ([19]; read-out: pTGI (converted)) was 12 µM. It also gave a GI50 [20] of 5.37 µM, an LC50 [20] of 67.6 µM and a TGI ([20]; read-out: pTGI (converted)) of 20 µM. For the same molecule, the GI50 [21] was 1.29 µM, the LC50 (50% lethal concentration) [21] was 6.61 µM and the TGI ([21]; read-out: pTGI (converted)) was 2.88 µM. For the same molecule, the GI50 [22] was 29.5 µM, the LC50 [22] was > 100 µM and the TGI ([22]; read-out: pTGI (converted)) was 79.4 µM. The GI50 [23] was 16.6 µM, the LC50 [23] was 79.4 µM and the TGI ([23]; read-out: pTGI (converted)) was 36.3 µM. For the same molecule, the GI50 [24] was 10 µM, the CC50 [24, 27] was 95.5 µM and the TGI ([24]; read-out: pTGI (converted)) was 30.9 µM. The GI50 [25] was 8.71 µM, the CC50 [25, 27] was > 100 µM and the TGI ([25]; read-out: pTGI (converted)) was 93.3 µM. For the same molecule, the GI50 [26] was 5.01 µM, the LC50 [26] was 49 µM and the TGI ([26]; read-out: pTGI (converted)) was 17.8 µM.
